Data on 19 compounds can be found in ChEMBL document CHEMBL4145595, “Discovery of MK-8282 as a Potent G-Protein-Coupled Receptor 119 Agonist for the Treatment of Type 2 Diabetes” (ACS Med Chem Lett, 2018).

Converted amounts (≈) assume the structure as drawn. The source made the active and inactive calls. No cut-off for these calls is given here.

The target in series [1] is T1, Glucose-dependent insulinotropic receptor (Homo sapiens) (UniProt Q8TDV5).
T1 sequence (whole entry): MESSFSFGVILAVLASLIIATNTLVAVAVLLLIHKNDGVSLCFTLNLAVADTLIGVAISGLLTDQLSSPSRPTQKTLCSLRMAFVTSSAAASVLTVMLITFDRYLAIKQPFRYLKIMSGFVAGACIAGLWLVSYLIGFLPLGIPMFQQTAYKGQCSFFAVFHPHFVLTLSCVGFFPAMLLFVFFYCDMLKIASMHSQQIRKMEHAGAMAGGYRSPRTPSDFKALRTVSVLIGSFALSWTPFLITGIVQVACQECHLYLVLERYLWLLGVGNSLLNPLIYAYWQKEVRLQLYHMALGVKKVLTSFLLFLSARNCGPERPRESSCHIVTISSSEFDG
Kind of series: (§1) Agonist activity at human GPR119 expressed in HEK293 cells assessed as increase in cAMP level after 30 mins by LANCE assay. In kind it is functional, cell-based. (cAMP levels reflect the balance of adenylyl cyclase and phosphodiesterase activity.)

Series [2] concerns the target T2, Glucose-dependent insulinotropic receptor (Homo sapiens, UniProt Q8TDV5).
T2 sequence (Q8TDV5 whole entry): T1 sequence (whole entry)
Described as §1. It counts as functional, cell-based.

Series [3] addresses T3, Glucose-dependent insulinotropic receptor (Mus musculus) (UniProt Q7TQP3).
T3 sequence (whole entry): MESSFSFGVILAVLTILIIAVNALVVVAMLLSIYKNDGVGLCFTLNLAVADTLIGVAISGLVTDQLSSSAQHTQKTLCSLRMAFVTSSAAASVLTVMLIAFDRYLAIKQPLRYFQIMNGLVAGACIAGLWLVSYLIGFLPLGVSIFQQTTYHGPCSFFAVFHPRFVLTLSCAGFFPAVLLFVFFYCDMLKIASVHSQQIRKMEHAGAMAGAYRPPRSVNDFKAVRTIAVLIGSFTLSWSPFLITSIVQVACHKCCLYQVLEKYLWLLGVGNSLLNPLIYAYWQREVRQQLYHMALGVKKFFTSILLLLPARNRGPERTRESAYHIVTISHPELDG
Kind of series: (§2) Agonist activity at mouse GPR119 assessed as increase in cAMP level. In kind it is functional.

The target in series [4] is T4, Glucose-dependent insulinotropic receptor (Mus musculus, UniProt Q7TQP3).
T4 sequence (Q7TQP3 whole entry): T3 sequence (whole entry)
Described as §2. In kind it is functional.

The subject of series [5] is Mus musculus. Nature of the series: Glucose lowering effect in C57Bl/6NCrl mouse assessed as reduction in glucose level at 3 mg/kg, po administered via gavage pretreated for 30 mins followed by glucose-challenge measured after 20 mins by OGTT relative to control. It counts as functional. Details: scale not given: the % may be the effect or the level left. The essentials: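 Overnight-fasted mice got compound or vehicle orally at 3 to 10 mg/kg. Glucose (3 g/kg po) was given 30 min post-dose. Blood glucose was read by hand-held glucometer before dosing, before glucose and 20 min after glucose. Glucose lowering (%) = [(1 − 20 min glucose of treated / 20 min glucose of vehicle) × 100].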

Series [6] in a line: Protein binding in human plasma at 10 uM. It counts as ADME, cell-free. The note with it: read-out: PPB (converted).
A short description of series [7]: Solubility of the compound at pH 7.4. It counts as physicochemical. Particulars: buffer.
Series [8] in a line: Protein binding in mouse plasma at 10 uM. In kind it is ADME, cell-free. The note with it: read-out: PPB (converted).
Series [9] deals with Mus musculus. Kind of series: Antidiabetic activity in C57Bl/6NCrl mouse assessed as increase in plasma GLP1 (7 to 36) amide levels at 3 mg/kg, po administered via gavage pretreated followed by glucose-challenge measured after 10 mins. It counts as functional, organism-based.
Series [10] has as its system Rattus norvegicus. Kind of series: Antidiabetic activity in Sprague-Dawley rat assessed as reduction in glucose excursion at 1 mg/kg, po pretreated followed by glucose challenge measured after 10 to 30 mins by OGTT. In kind it is functional, organism-based. The essentials:
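Sprague-Dawley rats underwent an oral glucose tolerance test with glucose excursion measured. Sitagliptin was dosed at 1 mpk and agonist at 3 mpk, alone or co-administered.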

As a reminder, the EC50 is the midpoint of the concentration-response curve. Consider `CC1(OC(=O)N2CC3COCC(C2)C3Oc2ncnc(Nc3ccc(-n4cncn4)cc3F)c2F)CC1` (stereo unspecified), for which the %max in [1] turned out to be 73%; in series [3] it was 83%. In addition, the results for the EC50 in series [2] and in series [4] were 19 nM and 278 nM, respectively. In [5], the Activity turned out to be 27%.

For the compound `N#Cc1ccc(Oc2ncnc(OC3C4COCC3CN(c3ncc(F)cn3)C4)c2C2CC2)c(Cl)c1` (stereo unspecified), the %max was 56% in series [1] and 100% in [3]. Also, the figures for the EC50 in series [2] and in series [4] were 212 nM and 248 nM, respectively.

Turning to `CCC1(OC(=O)N2CC3COCC(C2)C3Oc2ncnc(Nc3ccc(C#N)cc3F)c2F)CC1` (stereo unspecified), the %max in series [1] turned out to be 89%; in series [3] it was 90%. In addition, the EC50 in series [2] stood at 6 nM; in [4], 43 nM.

As for `CC1(OC(=O)N2CC3COCC(C2)C3Oc2ncnc(Nc3ccc(C#N)cc3Cl)c2F)CCC1` (stereo unspecified), the %max in series [1] came out at 59%; in [3] it was 88%. In addition, the 50% effective concentration (EC50) turned out to be 10 nM in series [2] and 60 nM in series [4].

Regarding `CC1(COC(=O)N2CC3COCC(C2)C3Oc2ncnc(Nc3ccc(C#N)cc3Cl)c2F)COC1` (stereo unspecified), the %max in series [1] turned out to be 41%; in series [3], 46%. The EC50 in series [2] was determined as 188 nM; in series [4], 516 nM.

For the compound `COCC1(OC(=O)N2CC3COCC(C2)C3Oc2ncnc(Nc3ccc(C#N)cc3F)c2F)CC1` (stereo unspecified), the figures for the %max in [1] and in [3] were 62% and 70%, respectively. The EC50 in [2] worked out at 49 nM; in [4] it was 312 nM.

On to `CC(C)COC(=O)N1[C@H]2CC[C@H]1CC(Oc1ncnc(Nc3ccc(C#N)cc3Cl)c1F)C2` (stereo partly specified), for which the %max came out at 81% in series [1] and 44% in [3]. The 50% effective concentration (EC50) in series [2] came to 2.6 nM; in series [4] it was 21 nM. Also, the outcome in series [5] was inactive.

In the case of `CC1(OC(=O)N2C[C@H]3COC[C@@H](C2)[C@@H]3Oc2ncnc(Nc3c(F)cccc3F)c2F)CC1`, the %max was determined as 78% in series [1] and 108% in series [3]. Further, the EC50 in series [2] amounted to 13 nM; in [4] it was 113 nM. The Activity in series [5] is reported as 31%.

What is called solubility is the concentration that dissolves in the medium under given conditions. For `COc1c(Nc2ccc(S(C)(=O)=O)cc2F)ncnc1OC1C[C@@H]2COC[C@@H](C1)N2C(=O)OC1(C)CC1` (stereo partly specified), the %max in series [1] stood at 73%; in series [3], 79%. Besides, the EC50 turned out to be 97 nM in [2] and 0.427 nM in series [4]. In addition, the results for the fraction unbound at 10 µM in series [6] and in series [8] were 0.145 and 0.081, respectively. Besides, the concentration in solution in [7] (solubility) was 17 µM (≈ 9.12 µg/mL).

With `Cc1c(Nc2ccc(C#N)cc2Cl)ncnc1OC1C[C@@H]2CC[C@@H](C1)N2S(=O)(=O)C1CC1` (stereo partly specified), the results for the fraction unbound at 10 µM in [6] and in series [8] were 0.001 and 0.007, respectively. In [7], the solubility was found to be 0.17 µM (≈ 0.0806 µg/mL).

`CC1(OC(=O)N2C[C@H]3COC[C@@H](C2)[C@@H]3Oc2ncnc(Nc3ccccc3F)c2F)CC1`: the results for the %max in series [1] and in series [3] were 78% and 76%, respectively. Also, the figures for the EC50 in series [2] and in series [4] were 6 nM and 25 nM, respectively. The Activity in series [5] is listed as 21%.

Regarding `CC1(OC(=O)N2[C@H]3CC[C@H]2CC(Oc2ncnc(Nc4ccc(C#N)cc4Cl)c2F)C3)CC1` (stereo partly specified), the figures for the %max in series [1] and in [3] were 79% and 42%, respectively. Besides, the figures for the EC50 in series [2] and in series [4] were 3.5 nM and 67 nM, respectively. Further, the Activity in series [5] amounted to 17%.

As for `N[C@@H](CC(=O)N1CCn2c(nnc2C(F)(F)F)C1)Cc1cc(F)c(F)cc1F`, the result in series [9] and in series [10] was Active.

Consider `N#Cc1ccc(Nc2ncnc(OC3C4COCC3CN(C(=O)OC3CCC3)C4)c2F)c(Cl)c1` (stereo unspecified), for which the %max in series [1] was found to be 51%; in series [3], 60%. For the same compound, the figures for the EC50 in series [2] and in [4] were 10 nM and 60 nM, respectively.

Consider `CC1(OC(=O)N2CC3COCC(C2)C3Oc2ncnc(Nc3ccc(F)cc3F)c2F)CC1` (stereo unspecified), for which the %max stood at 94% in [1] and 73% in [3]. The results for the half-maximal effective concentration (EC50) in series [2] and in series [4] were 15 nM and 44 nM, respectively. In addition, the Activity in series [5] amounted to 27%.

Consider `CC1(OC(=O)N2CC3COCC(C2)C3Oc2ncnc(Oc3ccccc3F)c2F)CC1` (stereo unspecified), for which the %max was determined as 114% in series [1] and 136% in [3]. For the same compound, the EC50 in [2] is 26 nM; in series [4], 75 nM. The Activity in series [5] is on record as 20%.

On to `CC1(OC(=O)N2[C@H]3CC[C@H]2CC(Oc2ncnc(Nc4ccc(C#N)cc4Cl)c2F)C3)CCC1` (stereo partly specified), for which the results for the %max in series [1] and in [3] were 77% and 18%, respectively. The EC50 is 5.1 nM in series [2] and 42 nM in series [4]. In addition, the result in [5] was inactive.

Take `CC1(OC(=O)N2CC3COCC(C2)C3Oc2ncnc(Nc3cccnc3Cl)c2F)CC1` (stereo unspecified): the %max in series [1] amounted to 63%; in [3], 84%. The EC50 was 17 nM in series [2] and 58 nM in series [4]. Moreover, the Activity in [5] came to 26%.

Regarding `CC(C)OC(=O)N1[C@H]2CC[C@H]1CC(Oc1ncnc(Nc3ccc(C#N)cc3Cl)c1F)C2` (stereo partly specified), the %max in series [1] came to 87%; in series [3], 29%. For the same compound, the EC50 in series [2] came out at 8 nM; in series [4], 46 nM. In addition, the result in [5] was inactive.
